The record followed here is the array DNA melting data of Ke et al. (doi:10.1101/2024.01.08.574731).

Data set [1] is described as follows: folding enthalpy; higher = less favourable; fluorescence melt of hairpins on a sequencing array, two-state fit. As to conditions: sodium 0.088 M. The procedure, abridged:
(§1)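 Two-state fits, bootstrapped, provided melting temperature and folding enthalpy from Cy3 fluorescence normalised to pre-quench Cy3 and to control constructs. Library hairpins with annealed Cy3 and quencher oligos were imaged on a sequenced MiSeq flow cell in 50 mM Na-HEPES pH 8.0, 25 mM NaCl, at 2.5 °C intervals up to 60 °C. Four replicates were combined with inverse-variance weighting. A 9.35 °C upward shift was applied to fitted temperatures to match UV melts.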

Data set [2] can be described thus: melting temperature; fluorescence melt of hairpins on a sequencing array, two-state fit, raised by 9.35 °C to match UV melts. The conditions noted are these: sodium 0.088 M. A digest of the protocol:
as §1

For GTACTAGGAAACTAGTAC (((((((....))))))), the folding enthalpy in data set [1] is -40.1 kcal/mol. For the same sequence, in data set [2], the Tm was found to be 52.3 °C.

For the sequence GACTCCGAAAGGAGGTC ((((((....))).))), in data set [1], the folding enthalpy is -13.5 kcal/mol. In addition, the Tm in data set [2] worked out at 56.2 °C.

GTACGGCGAAAGCCTTAC (((.(((....))).))): the folding enthalpy in data set [1] was -19.3 kcal/mol. Moreover, the Tm in data set [2] stood at 43.2 °C.

Consider GTAATACGAAAGTATAC (((.(((....)))))), for which, in data set [1], the folding enthalpy was -16 kcal/mol. In data set [2], the Tm turned out to be 34.5 °C.

Take GTAGATGGAAACATTTAC (((.(((....))).))): the folding enthalpy in data set [1] was -17.3 kcal/mol. Besides, the Tm in data set [2] turned out to be 32.1 °C.

As for GGTTGTGGAAACACAATC (.(((((....))))).), the folding enthalpy in data set [1] was -29.7 kcal/mol. In addition, the Tm in data set [2] was 47.9 °C.

Consider GCCTCTCGAAAGAGGGGC (((.(((....))).))), for which the folding enthalpy in data set [1] was -34.1 kcal/mol. The Tm in data set [2] worked out at 63.2 °C.

As to GATCGGGTACCCGATC ((((((....)))))), the folding enthalpy in data set [1] was -47.6 kcal/mol. For the same sequence, the Tm in data set [2] is 64.9 °C.

For GATGGCGAAAGCCTCATC ((((((....)))..))), in data set [1], the folding enthalpy is -8.85 kcal/mol. Moreover, in data set [2], the Tm is 30.7 °C.

Turning to GACGCCGAAAGGCAGGTC ((((((....)))..))), the folding enthalpy in data set [1] is -16.2 kcal/mol. In addition, in data set [2], the Tm was determined as 52.1 °C.

In the case of GCGCTCGAAAGAGACGC ((((((....))).))), the folding enthalpy in data set [1] is -28.6 kcal/mol. Also, the Tm in data set [2] turned out to be 58 °C.

Take GCCCCGCGAAAGCGTAGC ((..(((....)))..)): the folding enthalpy in data set [1] is -9.13 kcal/mol. Moreover, in data set [2], the Tm came out at 35.8 °C.

Regarding GATCCAGTTTGGATC ((((((...)))))), the folding enthalpy in data set [1] is -32.4 kcal/mol. In addition, the Tm in data set [2] was 52.6 °C.

Regarding GTTGTGCGAAAGCATAAC (((.(((....))).))), in data set [1], the folding enthalpy is -30.5 kcal/mol. The Tm in data set [2] turned out to be 54 °C.

With GGATGCGAAAGCAACTCC ((((((....)))..))), in data set [1], the folding enthalpy is -11.9 kcal/mol. Moreover, the Tm in data set [2] is 41.8 °C.

For GCTAGGCGAAAGCGCAGC (((..((....))..))), in data set [1], the folding enthalpy is -15.8 kcal/mol. The Tm in data set [2] was determined as 39.6 °C.

On to GCGGGACCGAAAGGTCGC (((..(((....)))))), for which the folding enthalpy in data set [1] was -11.5 kcal/mol. In addition, the Tm in data set [2] was 56.3 °C.

On to GATTCCGGAAACGGGATC (((.(((....))).))), for which, in data set [1], the folding enthalpy was -43 kcal/mol. Besides, in data set [2], the Tm was 51.2 °C.

For GCGATGCGAAAGCTTAGC ((.(.((....)).).)), in data set [1], the folding enthalpy was -23.6 kcal/mol. Besides, in data set [2], the Tm was 56.9 °C.

With GAGCCCGGAAACAGGCCC (.(((.(....).))).), the folding enthalpy in data set [1] was -8.46 kcal/mol. The Tm in data set [2] turned out to be 27.1 °C.

As to GCTTCGCGAAAGCGAGC (((.(((....)))))), the folding enthalpy in data set [1] was -15.6 kcal/mol. Further, the Tm in data set [2] was 61.4 °C.

Consider GAGCAGCGAAAGCTCCTC (((.(((....))).))), for which, in data set [1], the folding enthalpy is -15.2 kcal/mol. Also, in data set [2], the Tm turned out to be 37.5 °C.

As for GATCTTTTCGAAGATC ((((((....)))))), the folding enthalpy in data set [1] was -33.5 kcal/mol. Also, in data set [2], the Tm came to 46.4 °C.

Take GTTACGCGAAAGCGGAAC (((.(((....))).))): the folding enthalpy in data set [1] is -26.8 kcal/mol. Also, the Tm in data set [2] worked out at 67.5 °C.

As to CGACACGGAAACGTCTCG (((.(((....))).))), the folding enthalpy in data set [1] is -26.8 kcal/mol. Also, in data set [2], the Tm was 35.9 °C.

With GAATGCGGAAACGTATTC ((((.((....)).)))), in data set [1], the folding enthalpy was -35.2 kcal/mol. Moreover, the Tm in data set [2] was determined as 47.6 °C.

As to GTATATGGAAACATATAC (((((((....))))))), the folding enthalpy in data set [1] is -42 kcal/mol. The Tm in data set [2] was 47.9 °C.

For GACGCCGAAAGGCAGTC ((((((....))).))), the folding enthalpy in data set [1] is -18.2 kcal/mol. In addition, the Tm in data set [2] stood at 63.7 °C.

As for GGTATATCGAAAGATACC (((..(((....)))))), the folding enthalpy in data set [1] was -16.3 kcal/mol. For the same sequence, the Tm in data set [2] was found to be 33.6 °C.

With GTCACCGGAAACGACGAC (((..((....))..))), the folding enthalpy in data set [1] is -24.7 kcal/mol. The Tm in data set [2] turned out to be 31.1 °C.

As for GTAAGCGGAAACGCTCAC ((.((((....)))).)), the folding enthalpy in data set [1] is -13.4 kcal/mol. Moreover, in data set [2], the Tm was 37.7 °C.

As for GCGCCGCGAAAGCCTCGC (((..((....))..))), the folding enthalpy in data set [1] was -19.3 kcal/mol. For the same sequence, the Tm in data set [2] amounted to 44.4 °C.

Turning to GATACCGGAAACGATATC ((((.((....)).)))), the folding enthalpy in data set [1] was -25.8 kcal/mol. Further, the Tm in data set [2] is 34.8 °C.

As to GAAAAGACGAAAGTCTTC (((..(((....)))))), in data set [1], the folding enthalpy is -11.8 kcal/mol. Moreover, in data set [2], the Tm is 35.6 °C.

With GGATGAGGAAACTCATCC (((((((....))))))), the folding enthalpy in data set [1] was -43.5 kcal/mol. For the same sequence, the Tm in data set [2] came to 63.1 °C.

Regarding GGAACTGGAAACGGTTCC (((((.(....).))))), in data set [1], the folding enthalpy is -34.9 kcal/mol. Further, the Tm in data set [2] amounted to 51 °C.

Turning to GATCACGTTGGTGATC ((((((....)))))), in data set [1], the folding enthalpy was -37 kcal/mol. Besides, the Tm in data set [2] stood at 58.2 °C.

Regarding CTTCTGAAAAGAAG (((((....))))), the folding enthalpy in data set [1] was -14.7 kcal/mol. The Tm in data set [2] worked out at 43.3 °C.

Regarding GCTTGGCGAAAGCCACGC ((.((((....)))).)), in data set [1], the folding enthalpy is -19 kcal/mol. Further, the Tm in data set [2] was found to be 58.5 °C.

GCTCTGAAAAGAGC (((((....))))): the folding enthalpy in data set [1] is -21.6 kcal/mol. Also, the Tm in data set [2] is 57.8 °C.

As to GATCACATATGTGATC ((((((....)))))), the folding enthalpy in data set [1] is -41.9 kcal/mol. For the same sequence, in data set [2], the Tm is 58.9 °C.

Take GTGCAGCGAAAGCTTCAC (((.(((....))).))): the folding enthalpy in data set [1] was -27.6 kcal/mol. Also, the Tm in data set [2] is 51.6 °C.

Turning to GATGTTGAAAAACATC ((((((....)))))), the folding enthalpy in data set [1] is -35.7 kcal/mol. Also, the Tm in data set [2] was found to be 51.6 °C.

As to GTATTGCCGAAAGGCTAC (((..(((....)))))), the folding enthalpy in data set [1] is -3.24 kcal/mol. For the same sequence, the Tm in data set [2] is 50 °C.

With GATCGCTAATGCGATC ((((((....)))))), the folding enthalpy in data set [1] is -31.4 kcal/mol. For the same sequence, in data set [2], the Tm worked out at 67.1 °C.

For the sequence GCATCGCGAAAGCTAGGC ((.(.((....)).).)), the folding enthalpy in data set [1] is -14 kcal/mol. In addition, the Tm in data set [2] is 42.8 °C.

As to GATAGCCGAAAGGCATC (((.(((....)))))), the folding enthalpy in data set [1] was -12.2 kcal/mol. Besides, the Tm in data set [2] amounted to 43.3 °C.

Consider GCTGGGCGAAAGCTCCGC ((.(.((....)).).)), for which the folding enthalpy in data set [1] was -20.4 kcal/mol. In addition, in data set [2], the Tm is 41.8 °C.

Take GGACACACGAAAGTGTCC (((..(((....)))))): in data set [1], the folding enthalpy was -30.7 kcal/mol. For the same sequence, the Tm in data set [2] came out at 57.9 °C.

For GGACCCGGAAACGGGCCC ((.((((....)))).)), the folding enthalpy in data set [1] is -19.2 kcal/mol. Moreover, the Tm in data set [2] stood at 59.6 °C.

As for GATCACTAGGGTGATC ((((((....)))))), the folding enthalpy in data set [1] is -41.7 kcal/mol. The Tm in data set [2] amounted to 57.3 °C.

GCTTCCTCGAAAGAGAGC (((..(((....)))))): the folding enthalpy in data set [1] was -12.7 kcal/mol. For the same sequence, in data set [2], the Tm came to 28.9 °C.

As to GATCGATCTTTCGATC ((((((....)))))), in data set [1], the folding enthalpy was -48.8 kcal/mol. Besides, the Tm in data set [2] was 53.1 °C.

Regarding GAGTAAGGAAACTTACTC (((((((....))))))), the folding enthalpy in data set [1] is -43.1 kcal/mol. Moreover, the Tm in data set [2] turned out to be 52.1 °C.

Regarding GTGTGCGAAAGCACTCAC ((((((....)))..))), the folding enthalpy in data set [1] was -8.88 kcal/mol. The Tm in data set [2] amounted to 41.8 °C.
